Measured values reported in ChEMBL document CHEMBL1121844, “Synthesis and preliminary antitumor evaluation of 5-iminodoxorubicin” (1981).

Key:
Type in all cases: functional
[1] = species: Rattus norvegicus; assay: Compound was evaluated for augmentation of rat liver microsomal oxygen consumption relative to doxorubicin
[2] = tested on: Mus musculus; assay: Compound was evaluated for antitumor activity in mice injected intraperitoneal with leukemia P-388 cells, treated on days 5, 9, and 13th day at 3.46 mg/kg
How it was run: (§1)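 Mice received leukemia P-388 cells intraperitoneally on day 0. The specified dose was then given ip on days 5, 9 and 13. Read-out was % T/C, the survival time of treated mice relative to untreated controls. A T/C of 120% or more was defined as active.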

[3] = tested on: Mus musculus; assay: Compound was evaluated for antitumor activity in mice injected intraperitoneal with leukemia P-388 cells, treated on days 5, 9, and 13th day at 6 mg/kg; how it was run: as §1
[4] = tested on: Mus musculus; assay: Compound was evaluated for antitumor activity in mice injected intraperitoneal with leukemia P-388 cells, treated on days 5, 9, and 13th day at 12 mg/kg; how it was run: as §1
[5] = tested on: L1210; assay: Dose required to inhibit the RNA synthesis in leukemia L1210 cells; conditions: Mus musculus, read-out: ED50 (the source's name)
[6] = tested on: Mus musculus; assay: Compound was evaluated for antitumor activity in mice injected intraperitoneal with leukemia P-388 cells, treated on days 5, 9, and 13th day at 5.76 mg/kg; how it was run: as §1
[7] = tested on: Mus musculus; assay: Compound was evaluated for antitumor activity in mice injected intraperitoneal with leukemia P-388 cells, treated on days 5, 9, and 13th day at 3 mg/kg; how it was run: as §1
[8] = tested on: Mus musculus; assay: Compound was evaluated for antitumor activity in mice injected intraperitoneal with leukemia P-388 cells, treated on days 5, 9, and 13 th day at 24 mg/kg; how it was run: as §1
[9] = tested on: Mus musculus; assay: Compound was evaluated for antitumor activity in mice injected intraperitoneal with leukemia P-388 cells, treated on days 5, 9, and 13th day at 16 mg/kg; how it was run: as §1
[10] = tested on: Mus musculus; assay: Compound was evaluated for antitumor activity in mice injected intraperitoneal with leukemia P-388 cells, treated on days 5, 9, and 13th day at 1.94 mg/kg; how it was run: as §1
[11] = tested on: Mus musculus; assay: Compound was evaluated for antitumor activity in mice injected intraperitoneal with leukemia P-388 cells, treated on days 5, 9, and 13th day at 9 mg/kg; how it was run: as §1
[12] = tested on: Mus musculus; assay: Compound was evaluated for antitumor activity in mice injected intraperitoneal with leukemia P-388 cells, treated on days 5, 9, and 13th day at 1.5 mg/kg; how it was run: as §1
[13] = tested on: Nucleic Acid; assay: Thermal denaturation for stabilization of helical DNA by the compound
[14] = tested on: Mus musculus; assay: Compound was evaluated for antitumor activity in mice injected intraperitoneal with leukemia P-388 cells, treated on days 5, 9, and 13th day at 5.4 mg/kg; how it was run: as §1
[15] = tested on: Mus musculus; assay: Compound was evaluated for antitumor activity in mice injected intraperitoneal with leukemia P-388 cells, treated on days 5, 9, and 13th day at 9.6 mg/kg; how it was run: as §1
[16] = tested on: L1210; assay: Dose required to inhibit the DNA synthesis in leukemia L1210 cells; conditions: Mus musculus, read-out: ED50 (the source's name)
[17] = tested on: Mus musculus; assay: Compound was evaluated for antitumor activity in mice injected intraperitoneal with leukemia P-388 cells, treated on days 5, 9, and 13th day at 3.24 mg/kg; how it was run: as §1
[18] = tested on: Mus musculus; assay: Compound was evaluated for antitumor activity in mice injected intraperitoneal with leukemia P-388 cells, treated on days 5, 9, and 13th day at 2 mg/kg; how it was run: as §1
[19] = tested on: Mus musculus; assay: Compound was evaluated for antitumor activity in mice injected intraperitoneal with leukemia P-388 cells, treated on days 5, 9, and 13th day at 4 mg/kg; how it was run: as §1
[20] = tested on: Mus musculus; assay: Compound was evaluated for antitumor activity in mice injected intraperitoneal with leukemia P-388 cells, treated on days 5, 9, and 13th day at 8 mg/kg; how it was run: as §1
[21] = tested on: Mus musculus; assay: Compound was evaluated for antitumor activity in mice injected intraperitoneal with leukemia P-388 cells, treated on days 5, 9, and 13 th day at 16 mg/kg; how it was run: as §1
[22] = tested on: Mus musculus; assay: Compound was evaluated for antitumor activity in mice injected intraperitoneal with leukemia P-388 cells, treated on days 5, 9, and 13 th day at 2 mg/kg; how it was run: as §1
[23] = tested on: Mus musculus; assay: Compound was evaluated for antitumor activity in mice injected intraperitoneal with leukemia P-388 cells, treated on days 5, 9, and 13 th day at 1 mg/kg; how it was run: as §1
[24] = tested on: Mus musculus; assay: Compound was evaluated for antitumor activity in mice injected intraperitoneal with leukemia P-388 cells, treated on days 5, 9, and 13 th day at 8 mg/kg; how it was run: as §1
[25] = tested on: Mus musculus; assay: Compound was evaluated for antitumor activity in mice injected intraperitoneal with leukemia P-388 cells, treated on days 5, 9, and 13 th day at 4 mg/kg; how it was run: as §1
[26] = tested on: Mus musculus; assay: Compound was evaluated for antitumor activity in mice injected intraperitoneal with leukemia P-388 cells, treated on days 5, 9, and 13 th day at 50 mg/kg; how it was run: as §1
[27] = tested on: Mus musculus; assay: Compound was evaluated for antitumor activity in mice injected intraperitoneal with leukemia P-388 cells, treated on days 5, 9, and 13th day at 6.25 mg/kg; how it was run: as §1
[28] = tested on: Mus musculus; assay: Compound was evaluated for antitumor activity in mice injected intraperitoneal with leukemia P-388 cells, treated on days 5, 9, and 13th day at 25 mg/kg; how it was run: as §1
[29] = tested on: Mus musculus; assay: Compound was evaluated for antitumor activity in mice injected intraperitoneal with leukemia P-388 cells, treated on days 5, 9, and 13th day at 12.5 mg/kg; how it was run: as §1

**Q.** `COc1cccc2c1C(=N)c1c(O)c3c(c(O)c1C2=O)C[C@@](O)(C(C)=O)C[C@@H]3OC1CC(N)C(O)C(C)O1.Cl` (stereo partly specified) was tested. Which Augmentation [1] did it give?
**A.** 8.2%

**Q.** What about the T/C [2] of the same compound?
**A.** 177%

**Q.** And the T/C [3]?
**A.** 124%

**Q.** And the T/C [4]?
**A.** 116%

**Q.** And the EC50 [5]?
**A.** 1.3 µM

**Q.** And the T/C [6]?
**A.** 186%

**Q.** What about the T/C [7] of the same compound?
**A.** 130%

**Q.** What about the T/C [8] of the same compound?
**A.** 126%

**Q.** And the T/C [9]?
**A.** 140%

**Q.** What about the T/C [10] of the same compound?
**A.** 137%

**Q.** And the T/C [11]?
**A.** 157%

**Q.** And the T/C [12]?
**A.** 126%

**Q.** And the ΔTm [13]?
**A.** 6.2 °C

**Q.** And the T/C [14]?
**A.** 161%

**Q.** What about the T/C [15] of the same compound?
**A.** 180%

**Q.** And the EC50 [16]?
**A.** 1.6 µM

**Q.** What about the T/C [17] of the same compound?
**A.** 150%

**Q.** For `COc1cccc2c1C(=O)c1c(O)c3c(c(O)c1C2=O)C[C@@](O)(C(C)=O)C[C@@H]3O[C@H]1C[C@H](N)[C@H](O)[C@H](C)O1.Cl` [DAUNORUBICIN HYDROCHLORIDE], which Augmentation [1] is on record?
**A.** 109%

**Q.** What about the EC50 [5] of the same compound?
**A.** 0.3 µM

**Q.** And the T/C [18]?
**A.** 123%

**Q.** What about the T/C [19] of the same compound?
**A.** 126%

**Q.** And the T/C [20]?
**A.** 129%

**Q.** What about the EC50 [16] of the same compound?
**A.** 1 µM

**Q.** What about the T/C [21] of the same compound?
**A.** 123%

**Q.** Which Augmentation [1] does the source give for `COc1cccc2c1C(=O)c1c(O)c3c(c(O)c1C2=O)C[C@@](O)(C(=O)CO)C[C@@H]3O[C@H]1C[C@H](N)[C@H](O)[C@H](C)O1.Cl` [DOXORUBICIN HYDROCHLORIDE] here?
**A.** 100%

**Q.** And the T/C [22]?
**A.** 130%

**Q.** And the EC50 [5]?
**A.** 0.7 µM

**Q.** And the T/C [23]?
**A.** 123%

**Q.** What about the ΔTm [13] of the same compound?
**A.** 13.4 °C

**Q.** And the EC50 [16]?
**A.** 1.5 µM

**Q.** And the T/C [24]?
**A.** 162%

**Q.** And the T/C [21]?
**A.** 125%

**Q.** What about the T/C [25] of the same compound?
**A.** 144%

**Q.** For `COc1cccc2c1C(=N)c1c(O)c3c(c(O)c1C2=O)C[C@@](O)(C(=O)CO)C[C@@H]3OC1CC(N)C(O)C(C)O1.Cl` (stereo partly specified), which Augmentation [1] is on record?
**A.** 7.5%

**Q.** What about the T/C [26] of the same compound?
**A.** 173%

**Q.** What about the T/C [27] of the same compound?
**A.** 122%

**Q.** What about the EC50 [5] of the same compound?
**A.** 2.1 µM

**Q.** And the T/C [28]?
**A.** 155%

**Q.** What about the ΔTm [13] of the same compound?
**A.** 6.9 °C

**Q.** What about the T/C [29] of the same compound?
**A.** 132%

**Q.** And the EC50 [16]?
**A.** 2 µM
